Reference: ChEMBL document CHEMBL1126650, “Synthesis and structure-activity relationships of novel benzimidazole and imidazo[4,5-b]pyridine acid derivatives as thromboxane A2 receptor antagonists” (J Med Chem, 1993)

Tests used:
[1] = target: T1, Thromboxane A2 receptor (Homo sapiens) (UniProt P21731); experiment: Tested in vitro for percent inhibition against TXA2 / PGH-2 receptor using [125I]PTA-OH in human platelets at 10 e-7 M
T1 sequence (whole entry): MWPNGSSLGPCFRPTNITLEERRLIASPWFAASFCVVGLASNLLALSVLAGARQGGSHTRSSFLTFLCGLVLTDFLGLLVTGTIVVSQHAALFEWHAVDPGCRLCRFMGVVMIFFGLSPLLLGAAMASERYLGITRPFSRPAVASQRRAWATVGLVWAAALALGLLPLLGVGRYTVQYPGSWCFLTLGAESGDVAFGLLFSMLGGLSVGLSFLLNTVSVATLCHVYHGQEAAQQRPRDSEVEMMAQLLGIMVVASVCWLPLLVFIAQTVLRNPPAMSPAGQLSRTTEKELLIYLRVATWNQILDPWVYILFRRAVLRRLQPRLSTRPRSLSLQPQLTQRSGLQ
Procedure, shortened: (§1)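 Washed human platelets from volunteer blood drawn into EDTA 5 mM and indomethacin 20 µM (final); PRP at 200 g, pellet at 2000 g. 5 × 10^7 platelets incubated 30 min at 37 °C with 0.1 nM [125I]PTA-OH in Tris/NaCl/dextrose/indomethacin buffer, pH 7.4. Screening at 10^-7 and 10^-5 M. Filtration, gamma counting. Nonspecific binding set by a tetrahydrocarbazole-acetic acid antagonist. Triplicate.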

[2] = target: T1, Thromboxane A2 receptor (Homo sapiens); experiment: In vitro for percent inhibition against TXA2 / PGH-2 receptor using [125I]PTA-OH in human platelets at 10 e-5 M; procedure, shortened: as §1
[3] = target: T2, Thromboxane A2 receptor (Homo sapiens, UniProt P21731); experiment: Tested in vitro for inhibition constant against TXA2 / PGH-2 receptor using [125I]PTA-OH binding affinity to human platelets
T2 sequence (P21731 whole entry): T1 sequence (whole entry)

[4] = system: Cavia porcellus; experiment: In vivo inhibition of […]- epoxymethano-PGH2 (1 uM) induced platelet aggregation of guinea pig platelet-rich plasma (PRP) 1 hr after per os administration at 0.3 mg/kg po; format: functional
Procedure, shortened: (§2)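 Guinea pigs dosed orally. Platelet-rich plasma taken 1 h later and aggregation triggered with 11,9-epoxymethano-PGH2 (U-IPA) at 1 µM.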

[5] = system: Cavia porcellus; experiment: In vivo inhibition of […]- epoxymethano-PGH2 (1 uM) induced platelet aggregation of guinea pig platelet-rich plasma (PRP) 1 hr after per os administration at 1 mg/kg po; format: functional; procedure, shortened: as §2

SMILES | inhibition [1] [%] | inhibition [2] [%] | Ki [3] [nM] | inhibition in vivo at 0.3 mg/kg [4] [%] | inhibition in vivo at 1 mg/kg [5] [%]
Cc1ccc(Cn2c(CC(C)(C)CC(=O)O)nc3ccccc32)cc1 | 52 | 100 | – | – | –
O=C(O)CC1CCCc2c1n(Cc1ccc(Cl)cc1)c1ccc(F)cc21 (stereo not given) | 100 | 100 | 15.3 | – | –
O=C(O)CC1(Cc2nc3cc(F)ccc3n2Cc2ccc(Cl)cc2)CCCC1 | 71 | 100 | – | – | –
CC(C)(CC(=O)O)Cc1nc2ccccc2n1Cc1ccc(O)cc1 | 50 | 96 | – | – | –
O=C(O)[C@@H]1CC=CC[C@@H]1c1nc2cc(F)ccc2n1Cc1ccc(Cl)cc1 | 15 | 96 | 510 | – | –
COc1ccc(Cn2c(CC(C)(C)CC(=O)O)nc3cc(F)ccc32)cc1 | 79 | 100 | 4 | – | –
CC(C)(CC(=O)O)Cc1nc2cc(Cl)c(Cl)cc2n1Cc1ccc(Cl)cc1 | 14 | 100 | – | – | –
O=C(O)CC1(Cc2nc3cc(F)ccc3n2Cc2ccc(Cl)cc2)CCCCC1 | 0 | 98 | 870 | – | –
O=C(O)[C@H]1CCC[C@@H]1c1nc2cc(F)ccc2n1Cc1ccc(Cl)cc1 | 37 | 100 | 140 | – | –
CC(C)(CCC(=O)O)Cc1nc2cc(F)ccc2n1Cc1ccc(Cl)cc1 | 56 | 87 | 23 | – | –
CC(C)(CC(=O)O)Cc1nc2ccccc2n1Cc1ccc(F)cc1 | 66 | 100 | – | – | –
CSc1ccc(Cn2c(CC(C)(C)CC(=O)O)nc3cc(F)ccc32)cc1 | 100 | 100 | – | – | –
O=C(O)CC1(Cc2nc3cc(F)ccc3n2Cc2ccc(Cl)cc2)CC1 | 80 | 98 | 52 | – | –
CC(C)(CC(=O)O)Cc1nc2ccccc2n1Cc1ccc(Cl)cc1 | 85 | 100 | – | – | –
CCC(C)(CC(=O)O)Cc1nc2ccccc2n1Cc1ccc(Cl)cc1 (stereo not given) | 57 | 100 | – | – | –
CC(C)(CC(=O)O)Cc1nc2ccccc2n1Cc1ccc(Br)cc1F | 88 | 99 | 11 | – | –
CC(C)(CC(=O)O)Cc1nc2cc(Cl)ccc2n1Cc1ccc(Cl)c(Cl)c1 | 71 | 92 | 12 | – | –
O=C(O)CC(Cc1nc2ccccc2n1Cc1ccc(Cl)cc1)c1ccccc1 (stereo not given) | 0 | 17 | – | – | –

SMILES | inhibition [1] [%] | inhibition [2] [%] | Ki [3] [nM] | inhibition in vivo at 0.3 mg/kg [4] [%] | inhibition in vivo at 1 mg/kg [5] [%]
CSc1ccc(Cn2c(CC(C)(C)CC(=O)O)nc3cc(Cl)cnc32)cc1 | 82 | 87 | 7 | – | –
COc1ccc2c(c1)nc(CC(C)(C)CC(=O)O)n2Cc1ccc(Cl)cc1 | 44 | 100 | – | – | –
CC(C)(CC(=O)O)Cc1nc2cc(Br)ccc2n1Cc1ccc(Cl)cc1 | 38 | 67 | – | – | –
CC(C)(CC(=O)O)Cc1nc2cc(Cl)ccc2n1Cc1ccc(Cl)cc1F | 77 | 87 | – | – | –
CC(C)(CC(=O)O)Cc1nc2cc(F)ccc2n1Cc1ccc(Br)cc1F | 98 | 100 | – | – | –
CC(C)(CC(=O)O)Cc1nc2cc(Cl)ccc2n1Cc1ccc(S(C)(=O)=O)cc1 | 69 | 82 | – | – | –
O=C(O)CCCSc1nc2cc(Cl)cnc2n1Cc1ccc(Cl)cc1 | 6 | 39 | – | – | –
CC(C)(CC(=O)O)Cc1nc2cc(F)ccc2n1Cc1ccc(Cl)c(Cl)c1 | 89 | 92 | – | – | –
CC(C)(CC(=O)O)Cc1nc2ccccc2n1Cc1ccc([N+](=O)[O-])cc1 | 83 | 100 | – | – | –
COc1ccc(Cn2c(CC(C)(C)CC(=O)O)nc3cc(Cl)ccc32)cc1 | 95 | 100 | 20 | – | –
CC(C)(CC(=O)O)Cc1nc2cc(Cl)ccc2n1Cc1ccc(Cl)cc1 | 74 | 99 | – | – | –
O=C(O)CCCCSc1nc2cc(F)ccc2n1Cc1ccc(Cl)cc1 | 28 | 100 | – | – | –
CC(C)(Sc1nc2cc(Cl)cnc2n1Cc1ccc(Cl)cc1)C(=O)O | 30 | 100 | – | – | –
CC(C)(CC(=O)O)Cc1nc2cc(Cl)cnc2n1Cc1ccc(Cl)cc1 [MIPITROBAN] | 97 | 100 | 21 | 44 | 81
CC(Sc1nc2cc(F)ccc2n1Cc1ccc(Cl)cc1)C(=O)O (stereo not given) | 9 | 83 | – | – | –
CC(C)(CC(=O)O)Cc1nc2cc(F)ccc2n1Cc1ccc(Br)cc1 | 92 | 95 | 12 | – | –
O=C(O)CCCSc1nc2cc(Cl)cnc2n1Cc1ccc(Br)cc1F | 24 | 60 | – | – | –
O=C(O)CCCSc1nc2cc(F)ccc2n1Cc1ccc(Cl)cc1 | 8 | 93 | – | – | –

Second part, led by results:

inhibition [1] [%] | inhibition [2] [%] | Ki [3] [nM] | SMILES | inhibition in vivo at 0.3 mg/kg [4] [%] | inhibition in vivo at 1 mg/kg [5] [%]
27 | 64 | – | O=C(O)CCCSc1nc2cccnc2n1Cc1ccc(Cl)cc1 | – | –
0 | 28 | – | CC(C)(CC(=O)O)c1nc2ccccc2n1Cc1ccc(Cl)cc1 | – | –
100 | 100 | – | CC(C)(CC(=O)O)Cc1nc2cc(F)ccc2n1Cc1ccc(S(C)(=O)=O)cc1 | – | –
41 | 62 | 39 | CC(C)(CC(=O)O)Cc1nc2cccnc2n1Cc1ccc(Cl)cc1 | – | –
13 | 95 | – | CC(C)(CC(=O)O)Cc1nc2ccccc2n1Cc1ccccc1 | – | –
98 | 100 | – | CC(C)(CC(=O)O)Cc1nc2cc(Cl)ccc2n1Cc1ccc(Br)cc1 | – | –
10 | 100 | – | CC(CC(=O)O)Cc1nc2ccccc2n1Cc1ccc(Cl)cc1 (stereo not given) | – | –
3 | 83 | 670 | CC(C)(Sc1nc2cc(F)ccc2n1Cc1ccc(Cl)cc1)C(=O)O | – | –
0 | 0 | – | CC(C)(CC#N)Cc1nc2ccccc2n1Cc1ccc(Cl)cc1 | – | –
35 | 97 | 160 | CCC(CC)(CC(=O)O)Cc1nc2ccccc2n1Cc1ccc(Cl)cc1 | – | –
86 | 96 | 16 | CC(C)(CC(=O)O)Cc1nc2ccccc2n1Cc1ccc(Br)cc1 | – | –
49 | 100 | – | CC(C)(CC(=O)O)Cc1nc2ccccc2n1Cc1cccc(C(F)(F)F)c1 | – | –
0 | 50 | 1700 | CC(C)(Cc1nc2cc(F)ccc2n1Cc1ccc(Cl)cc1)C(=O)O | – | –
94 | 100 | 7.8 | CC(C)(CC(=O)O)Cc1nc2cc(F)ccc2n1Cc1ccc(Cl)cc1 | – | –
74 | 95 | – | CC(C)(CC(=O)O)Cc1nc2cc(Cl)ccc2n1Cc1ccc(Br)cc1F | – | –
58 | 77 | – | CC(C)(CC(=O)O)Cc1nc2cc(F)ccc2n1Cc1ccc(Cl)cc1F | – | –
89 | 100 | – | COc1ccc(Cn2c(CC(C)(C)CC(=O)O)nc3ccccc32)cc1 | – | –
2 | 97 | 810 | O=C(O)[C@H]1CC[C@@H]1c1nc2cc(F)ccc2n1Cc1ccc(Cl)cc1 | – | –
13 | 95 | – | O=C(O)COc1ccc(CCNS(=O)(=O)c2ccccc2)cc1 | – | –
7 | 90 | – | CC(C)(CC(N)=O)Cc1nc2ccccc2n1Cc1ccc(Cl)cc1 | – | –
0 | 64 | 5600 | O=C(O)CCc1nc2cc(F)ccc2n1Cc1ccc(Cl)cc1 | – | –
87 | 89 | 6 | CSc1ccc(Cn2c(CC(C)(C)CC(=O)O)nc3cc(Cl)ccc32)cc1 | – | –
